# This is a sample that favours compounds with a hit; in the whole collection about 0.77% have one here.
# bIAP inhibitor: bovine intestinal alkaline phosphatase inhibitors, primary screen, selectivity assay for TNAP inhibitor project, biochemical, bovine IAP, CDP-star luminescence | 190,000 tested, under 10 active | AID 1019, 2008 | inhibition, % at 20 µM | purified bovine IAP, 30 min | alkaline phosphatase, intestinal [Bos taurus];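 active means over 50% inhibition of intestinal alkaline phosphatase at 20 µM in the single-dose screen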
#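 Incubation: 30 min reaction at room temperature / Material: purified bovine intestinal alkaline phosphatase (IAP) enzyme / Input: enzyme at 1/65,000,000 dilution / Dosing: 20 µM single dose / Signal: CDP-star luminescence signal / Reagent: CDP-star chemiluminescent phosphatase substrate, 30 µM final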
# mIAP block: inhibitors of mouse IAP, primary screen, biochemical, luminescence, uHTS; purified mouse IAP, CDP-Star luminescence, 30 min; inhibition, % at 10 µM; 0.2% of 330,000 active; AID 2806, 2010;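 active means inhibition of at least 40% at 10 µM in the primary screen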;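 further: plate controls were DMSO with enzyme for no effect and no enzyme wells for full effect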
# hIAP act: human IAP activators, primary screen, biochemical, luminescence, uHTS. purified human IAP, CDP-Star luminescence, 30 min; stronger effect = higher value; 1 = vehicle-only enzyme, 0 = enzyme-free background. AID 2524, 2010. activation factor at 10 µM. 0.16% of 330,000 active;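 active means activation factor of the enzyme at least 2-fold when tested at 20 µM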
# Target sequence (P09923 whole entry, looked up): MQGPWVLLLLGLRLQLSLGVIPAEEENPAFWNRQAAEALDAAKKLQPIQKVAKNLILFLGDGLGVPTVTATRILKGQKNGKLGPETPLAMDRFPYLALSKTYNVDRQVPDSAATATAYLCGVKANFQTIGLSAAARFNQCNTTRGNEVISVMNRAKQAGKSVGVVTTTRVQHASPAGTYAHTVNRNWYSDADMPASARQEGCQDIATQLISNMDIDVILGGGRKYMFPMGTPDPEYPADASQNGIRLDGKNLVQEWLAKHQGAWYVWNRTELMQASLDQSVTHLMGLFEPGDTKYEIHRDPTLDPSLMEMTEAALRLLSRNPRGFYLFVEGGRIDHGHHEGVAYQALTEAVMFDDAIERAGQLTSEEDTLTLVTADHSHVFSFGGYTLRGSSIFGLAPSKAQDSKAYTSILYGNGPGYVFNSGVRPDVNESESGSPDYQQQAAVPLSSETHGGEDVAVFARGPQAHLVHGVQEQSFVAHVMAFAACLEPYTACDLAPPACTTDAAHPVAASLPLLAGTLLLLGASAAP
# bIAP act: bovine intestinal alkaline phosphatase activators, primary screen, biochemical, bovine IAP, CDP-star luminescence | activation factor at 20 µM | purified bovine IAP, 30 min; stronger effect = higher value; fold of DMSO-control signal, blank-subtracted | 0.17% of 200,000 active | alkaline phosphatase, intestinal [Bos taurus] | AID 1016, 2008;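 active means activation factor of 2 or more at 20 µM, a signal rise over negative controls twice the positive control's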
# hIAP block: human IAP inhibitors, primary screen, biochemical, luminescence, uHTS | 0.12% of 330,000 active | purified IAP, CDP-Star luminescence, 30 min | AID 2544, 2010 | inhibition, % at 10 µM;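 active means inhibition reaching a set limit with compound at 10 µM in the primary screen, cut at about 35% in these data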;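 further: plate controls were DMSO wells with enzyme for no effect and no-enzyme buffer wells for full effect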
# mIAP act: activators of mouse IAP, primary screen, biochemical, luminescence, uHTS; intestinal alkaline phosphatase [Mus musculus]; muIAP, CDP-Star luminescence, 30 min; stronger effect = higher value; 1 = vehicle-only enzyme signal, 0 = enzyme-free wells; activation factor at 10 µM; 0.24% of 330,000 active; AID 2805, 2010;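 active means activation factor of at least 2 at 20 µM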
#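 Assay system: mouse IAP enzyme / Compound: DMSO-dissolved test compounds / Timing: 30 min, room temperature / Measured by: luminescence from enzymatic CDP-Star hydrolysis / Control set: DMSO-only wells, enzyme-free buffer wells as negative control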
# Starred values were filed as active, the others as inactive; i = inactive; · = no result shown.
SMILES,bIAP inhibitor,mIAP block,hIAP act,bIAP act,hIAP block,mIAP act
N#Cc1sc2nc(-c3ccccc3)cc(-c3ccco3)c2c1N,11.3,48.1*,0.959,0.9,4.1,0.519
O=C(/C=C/c1ccco1)NC(=S)Nc1ccc(O)c(-c2nc3ccccc3s2)c1,0.5,53.4*,1.44,1,-43.7,0.466
Cc1ccccc1C(=O)N1CCC(C(=O)Nc2cccc(F)c2)CC1,-12.5,-9.0,1.16,1.1,-15.8,1.09
CC(NC(=O)Nc1ccc([N+](=O)[O-])cc1)C(c1ccccc1)N1CCOCC1 (stereo unspecified),-29.6,1.9,0.982,1.3,1.8,0.981
OCCC1CCCCN1CC(O)COCc1ccc(Cl)cc1 (stereo unspecified),·,-0.9,0.969,·,3.1,1.01
Cc1cc(O)c(CN(C)C)c2c1C(=O)/C(=C/c1ccco1)O2,·,18.5,1.04,·,-4.1,0.815
COc1cc(/C=C2\CC/C(=C\c3cc(OC)c(O)c(OC)c3)C2=O)cc(OC)c1O,·,55.6*,0.79,0.3,21.0,0.444
Cc1ccc(N(C(=O)c2csnn2)C(C(=O)NC2CCCCC2)c2ccncc2)c(C)c1 (stereo unspecified),·,4.9,0.841,·,15.9,0.951
O=C(COC(=O)CNC(=O)c1ccccc1)Nc1ccc(S(=O)(=O)N2CCOCC2)cc1,-10.2,7.6,1.04,1.1,-3.8,0.924
Oc1cccc(C=Nc2cccc3ccccc23)c1O,·,38.2,1.05,·,-5.2,0.618
CCOC(=O)c1cccc(NC(=O)Nc2ccc(OCC)cc2)c1,7.9,-191.3,1.08,0.9,-8.5,2.91*
C[C@]12C=CC(=O)C=C1CC[C@@H]1C2C(O)C[C@@]2(C)C1CC[C@]2(O)C(=O)COC(=O)CCC(=O)NC(CC(=O)O)C(=O)O (stereo partly specified),·,5.9,1.02,·,-1.8,0.941
Cc1c(C(=O)Nc2ccccc2[N+](=O)[O-])csc1-c1ccccc1,-266.2,9.3,0.87,3.7*,13.0,0.907
C[C@@H]1CN([C@H](C)CO)C(=O)Cc2cc(NC(=O)Nc3ccccc3)ccc2O[C@@H]1CN(C)Cc1ccc2c(c1)OCO2,·,-113.4,1.09,·,-9.3,2.13*
COc1ccc(S(=O)(=O)N(C)C[C@H]2Oc3ccc(NC(=O)Nc4ccc5c(c4)OCO5)cc3C(=O)N([C@H](C)CO)C[C@@H]2C)cc1,·,-129.0,1.04,·,-3.8,2.29*
Cc1c(C)n(Cc2ccccc2)c2ccc(C(=O)OCCCN(C)C)cc12,-120.3,-8.6,0.971,2.2*,2.9,1.09
CCOc1cc(/C=C2/N=C(C)C(C(=O)OC)=C2O)ccc1O,·,42.2*,0.832,0.4,16.8,0.578
CCCCCCC(C)NC(=S)Nc1cc(S(=O)(=O)N(C)C)ccc1C (stereo unspecified),-21.4,-381.3,1.14,1.2,-14.1,4.81*
CC(C)N1CCN(Cc2ccc(-c3ccccc3Cl)o2)CC1CCO (stereo unspecified),-2.2,1.4,0.919,1,8.1,0.986
CCOc1ccc2oc(C(=O)NNC(=O)c3csc(N4CCOCC4)n3)c(C)c2c1,·,6.4,1.89,·,-88.8,0.936
O=C(COc1ccc(Cl)cc1)Nc1ncc([N+](=O)[O-])s1,-10.9,·,·,1.1,·,·
CSc1ccc(CCNC(=O)c2cc(-c3ccccc3)c(N3CCOCC3)s2)cc1,·,-136.9,1.52,·,-52.0,2.37*
Cc1cc(C)c2c(n1)nn1c(NCCCn3ccnc3)cc(C)nc21,-127.7,·,·,2.3*,·,·
COc1ccc(/C=N/NC(=O)C(=O)Nc2ccccn2)cc1OC,-29.1,2.1,1.2,1.3,-19.9,0.979
O=C(Nc1ccc(F)cc1)Nc1cccc(Br)c1,·,-198.9,1.01,·,-1.0,2.99*
Cc1ccc(-c2nn(CC(=O)N3CCOCC3)c(=O)c3ccccc23)cc1S(=O)(=O)N(C)C,·,5.6,1.15,·,-14.9,0.944
CC(/C=N/NC(=O)c1n[nH]c2c1CCC2)=C\c1ccccc1,1.5,1.7,1.52,1,-51.8,0.983
CCOC(=O)c1ccc(NC(=O)Nc2ccc(F)cc2)cc1,21.6,-153.5,0.965,0.8,3.5,2.54*

# Compound activity: PubChem, Sanford-Burnham Center for Chemical Genomics
